Results on six compounds are retold here after ChEMBL document CHEMBL4321830, “A Chemical-Intervention Strategy To Circumvent Peptide Hydrolysis by d-Stereoselective Peptidases” (J Med Chem, 2019).

Where a SMILES comes first, the peptide text is derived from it. [ ]: non-standard residue; d: D form. The star is where a group is joined. NMeF = CN[C@@H](Cc1ccccc1)C(=O)O; dDab = NCC[C@@H](N)C(=O)O; Octanoyl = CCCCCCCC(=O)*; Dab = NCC[C@H](N)C(=O)O; Aib = CC(C)(N)C(=O)O; Sar = CNCC(=O)O

As usually defined, the MIC is the least concentration at which growth counts as inhibited.

One data set deals with Staphylococcus aureus. Nature of the data set: Antibacterial activity against Staphylococcus aureus NCTC 10788 assessed as bacterial growth inhibition by microbroth dilution method. Type of data set: functional. (In general: In broth dilution the organism is exposed to a series of concentrations in liquid medium.)
The test system of the next data set is D-peptidase BogQ. The data set is described as follows: Substrate activity at bacterial D-peptidase BogQ expressed in Escherichia coli BL21 assessed as enzyme-mediated compound hydrolysis at 50 uM incubated for 1 hr by UPLC-MS analysis. It counts as ADME. Particulars: bacteria; read-out: Activity. Put shortly: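 His-purified (Ni-NTA) enzyme from IPTG-induced E. coli BL21 (200 μM IPTG after 15 °C hold). Substrate 50 μM with BogQ 20 nM for 1 h or TriFpep 200 nM for 24 h, 37 °C, in 25% PBS pH 7.4. Quenched with cold methanol, cleavage ratio by UPLC–MS at end point; two independent experiments.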

A further data set relates to Escherichia coli. Nature of the data set: Antibacterial activity against Escherichia coli NCTC 12241 assessed as bacterial growth inhibition by microbroth dilution method. Type of data set: functional.

Consider `CCCCCCCC(=O)N[C@@H](C(=O)N[C@H](CCN)C(=O)NCC(=O)N[C@H](CO)C(=O)N[C@H](Cc1c[nH]c2ccccc12)C(=O)N[C@@H](CO)C(=O)N[C@@H](CCN)C(=O)N[C@H](CCN)C(=O)N[C@@](C)(Cc1ccccc1)C(=O)N[C@@H](CCC(=O)O)C(=O)N[C@H](C(=O)N[C@@H](C(=O)N[C@@H](C)C(=O)O)C(C)C)C(C)C)C(C)C`, for which the MIC with Staphylococcus aureus and in the data set with Escherichia coli was > 50 µg/mL each time. For the same compound, the metabolised at 1 h, 50 µM in the data set on D-peptidase BogQ turned out to be 39%.
Consider `CCCCCCCC(=O)N[C@@H](C(=O)N[C@@H](CCN)C(=O)NCC(=O)N[C@H](CO)C(=O)N[C@H](Cc1c[nH]c2ccccc12)C(=O)N[C@@H](CO)C(=O)N[C@@H](CCN)C(=O)N[C@H](CCN)C(=O)N[C@@H](Cc1ccccc1)C(=O)N[C@@H](CCC(=O)O)C(=O)N[C@H](C(=O)N[C@@H](C(=O)N[C@@H](C)C(=O)O)C(C)C)C(C)C)C(C)C` (Octanoyl-[dV][Dab]G[dS][dW]S[Dab][dDab]FEV[dV]A-OH), for which the MIC in the data set with Staphylococcus aureus and with Escherichia coli was > 50 µg/mL throughout. Also, the metabolised at 1 h, 50 µM in the data set with D-peptidase BogQ worked out at 60%.
Regarding `CCCCCCCC(=O)N[C@@H](C(=O)N[C@H](CCN)C(=O)NC(C)(C)C(=O)N[C@H](CO)C(=O)N[C@H](Cc1c[nH]c2ccccc12)C(=O)N[C@@H](CO)C(=O)N[C@@H](CCN)C(=O)N[C@H](CCN)C(=O)N[C@@H](Cc1ccccc1)C(=O)N[C@@H](CCC(=O)O)C(=O)N[C@H](C(=O)N[C@@H](C(=O)N[C@@H](C)C(=O)O)C(C)C)C(C)C)C(C)C` (Octanoyl-[dV][dDab][Aib][dS][dW]S[Dab][dDab]FEV[dV]A-OH), the MIC with Staphylococcus aureus and in the data set on Escherichia coli was > 50 µg/mL in each case. For the same compound, in the data set with D-peptidase BogQ, the metabolised at 1 h, 50 µM is > 90%.
As to `CCCCCCCC(=O)N[C@@H](C(=O)N[C@H](CCN)C(=O)NC(C)(C)C(=O)N[C@H](CO)C(=O)N[C@H](Cc1c[nH]c2ccccc12)C(=O)N[C@@H](CO)C(=O)N[C@@H](CCN)C(=O)N[C@H](CCN)C(=O)N(C)[C@@H](Cc1ccccc1)C(=O)N[C@@H](CCC(=O)O)C(=O)N[C@H](C(=O)N[C@@H](C(=O)N[C@@H](C)C(=O)O)C(C)C)C(C)C)C(C)C` (Octanoyl-[dV][dDab][Aib][dS][dW]S[Dab][dDab][NMeF]EV[dV]A-OH), the MIC in the data set on Staphylococcus aureus and with Escherichia coli was > 50 µg/mL throughout. Also, the metabolised at 1 h, 50 µM in the data set with D-peptidase BogQ was < 5%.
Take `CCCCCCCC(=O)N[C@@H](C(=O)N[C@H](CCN)C(=O)N(C)CC(=O)N[C@H](CO)C(=O)N[C@H](Cc1c[nH]c2ccccc12)C(=O)N[C@@H](CO)C(=O)N[C@@H](CCN)C(=O)N[C@H](CCN)C(=O)N[C@@H](Cc1ccccc1)C(=O)N[C@@H](CCC(=O)O)C(=O)N[C@H](C(=O)N[C@@H](C(=O)N[C@@H](C)C(=O)O)C(C)C)C(C)C)C(C)C` (Octanoyl-[dV][dDab][Sar][dS][dW]S[Dab][dDab]FEV[dV]A-OH): the MIC in the data set with Staphylococcus aureus and with Escherichia coli was > 50 µg/mL throughout. Moreover, the metabolised at 1 h, 50 µM with D-peptidase BogQ is > 90%.
Take `CCCCCCCC(=O)N[C@@H](C(=O)N[C@H](CCN)C(=O)N(C)CC(=O)N[C@H](CO)C(=O)N[C@H](Cc1c[nH]c2ccccc12)C(=O)N[C@@H](CO)C(=O)N[C@@H](CCN)C(=O)N[C@H](CCN)C(=O)N(C)[C@@H](Cc1ccccc1)C(=O)N[C@@H](CCC(=O)O)C(=O)N[C@H](C(=O)N[C@@H](C(=O)N[C@@H](C)C(=O)O)C(C)C)C(C)C)C(C)C` (Octanoyl-[dV][dDab][Sar][dS][dW]S[Dab][dDab][NMeF]EV[dV]A-OH): the MIC in the data set with Staphylococcus aureus and in the data set on Escherichia coli was > 50 µg/mL throughout. Further, in the data set with D-peptidase BogQ, the metabolised at 1 h, 50 µM was < 5%.
